Experiments:
Raji [1] = test: Inhibition of 12-O-tetradecanoylphorbol-13-acetate-induced EBV-early antigen activation in human Raji cells assessed as EA activation at 10 molar ratio after 48 hrs relative to TPA; format: cell-based; design: scale not given: the % may be the effect or the level left; details: human gammaherpesvirus 4
Procedure, shortened: (§1)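 Raji cells at 10⁶ cells/mL were resuspended in RPMI 1640/10% FCS containing 4 mM n-butyric acid inducer, 32 pmol TPA (20 ng/mL) and 32, 16, 3.2 or 0.32 nmol compound (DMSO), then held 48 h at 37 °C. EA-positive cells were scored blind, at least 500 cells per assay. Activation is expressed as % of the TPA-only positive control (100%), mean ± SD. IC50 is given as mol ratio/TPA.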

[2] = Cytotoxicity against human Raji cells assessed as cell viability at 1000 molar ratio after 48 hrs by trypan blue staining relative to TPA; format: cell-based; details: read-out: Activity
Procedure, shortened: (§2)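 Raji cells grown to 10⁶ cells/mL, pelleted, resuspended in RPMI 1640 with 10% FCS, 4 mM n-butyric acid, 32 pmol TPA (20 ng/mL in DMSO) plus test compound in DMSO (0.32–32 nmol; mole ratio to TPA 10–1000). After 48 h at 37 °C, cell number and viability were counted on a hemocytometer by Trypan Blue exclusion. At least 60% viability was required for valid EA data.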

[3] = Cytotoxicity against human Raji cells assessed as cell viability at 500 molar ratio after 48 hrs by trypan blue staining relative to TPA; format: cell-based; details: read-out: Activity; procedure, shortened: as §2
[4] = Cytotoxicity against human Raji cells assessed as cell viability at 100 molar ratio after 48 hrs by trypan blue staining relative to TPA; format: cell-based; details: read-out: Activity; procedure, shortened: as §2
[5] = Inhibition of 12-O-tetradecanoylphorbol-13-acetate-induced EBV-early antigen activation in human Raji cells assessed as EA activation per 32 pmol TPA after 48 hrs; format: cell-based, human gammaherpesvirus 4; procedure, shortened: as §1
Raji [6] = test: Inhibition of 12-O-tetradecanoylphorbol-13-acetate-induced EBV-early antigen activation in human Raji cells assessed as EA activation at 1000 molar ratio after 48 hrs relative to TPA; format: cell-based; design: scale not given: the % may be the effect or the level left; details: human gammaherpesvirus 4; procedure, shortened: as §1
[7] = Cytotoxicity against human Raji cells assessed as cell viability at 10 molar ratio after 48 hrs by trypan blue staining relative to TPA; format: cell-based; details: read-out: Activity; procedure, shortened: as §2
Raji [8] = test: Inhibition of 12-O-tetradecanoylphorbol-13-acetate-induced EBV-early antigen activation in human Raji cells assessed as EA activation at 100 molar ratio after 48 hrs relative to TPA; format: cell-based; design: scale not given: the % may be the effect or the level left; details: human gammaherpesvirus 4; procedure, shortened: as §1
Raji [9] = test: Inhibition of 12-O-tetradecanoylphorbol-13-acetate-induced EBV-early antigen activation in human Raji cells assessed as EA activation at 500 molar ratio after 48 hrs relative to TPA; format: cell-based; design: scale not given: the % may be the effect or the level left; details: human gammaherpesvirus 4; procedure, shortened: as §1

Row | IC50 [5] | Structure (SMILES) | Activity (Raji [1]) | viability at 48 h, 1000 molar ratio relative to TPA [2] | viability at 48 h, 500 molar ratio relative to TPA [3] | viability at 48 h, 100 molar ratio relative to TPA [4] | Activity (Raji [6]) | viability at 48 h, 10 molar ratio relative to TPA [7] | Activity (Raji [8]) | Activity (Raji [9])
1 | 370 molar ratio | CC(C)=CCc1c2c(c(O)c3c1Oc1cc(O)c4c(c1OC3=O)C=CC(C)(C)O4)C=CC(C)(C)O2 [GARCINISIDONE C] | 93.5% | 70% | > 80% | > 80% | 0% | > 80% | 72.2% | 41.8%
2 | 400 molar ratio | CC1=C(/C=C/C(C)=C/C=C/C(C)=C/C=C/C=C(C)/C=C/C=C(C)/C=C/C2=C(C)CCCC2(C)C)C(C)(C)CCC1 [BETA CAROTENE] | 100% |  |  |  | 9.1% |  |  | 
3 | 360 molar ratio | CC(C)=CCc1c(O)c2c(c3c1OC(C)(C)C=C3)Oc1cc(O)c3c(c1OC2=O)C=CC(C)(C)O3 [GARCINISIDONE D] | 92.8% | 60% | > 80% | > 80% | 0% | > 80% | 72% | 40.4%
4 | 410 molar ratio | COc1c(O)cc2c(c1CC=C(C)C)OC(=O)c1c(cc3c(c1O)C=CC(C)(C)O3)O2 [GARCINISIDONE B] | 100% | 70% | > 80% | > 80% | 0% | > 80% | 81.7% | 50.6%
5 | 365 molar ratio | COc1c(O)cc2c(c1CC=C(C)C)OC(=O)c1c(cc(O)c(CC=C(C)C)c1O)O2 [GARCINISIDONE A] | 91.6% | 70% | > 80% | > 80% | 0% | > 80% | 78.3% | 44.2%
6 | 350 molar ratio | CC(C)=CCc1c(O)c(CC=C(C)C)c2c(c1O)C(=O)Oc1c(cc(O)c3c1C=CC(C)(C)O3)O2 [GARCINISIDONE E] | 90.2% | 70% | > 80% | > 80% | 0% | > 80% | 71.1% | 40%

Reference: ChEMBL document CHEMBL1155700, “Cancer chemopreventive agents. New depsidones from Garcinia plants” (J Nat Prod, 2001)
